For 55 sequences, folding enthalpy and Tm results are on record in the array DNA melting data of Ke et al. (doi:10.1101/2024.01.08.574731).

Series [1] in a line: folding enthalpy; higher = less favourable; fluorescence melt of hairpins on a sequencing array, two-state fit. The conditions noted are these: sodium 0.088 M. Summed up:
(§1)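 Folding enthalpy and melting temperature come from bootstrapped two-state fits to Cy3 fluorescence of library hairpins carrying annealed Cy3 and quencher oligos on a sequenced MiSeq flow cell. Imaging was done in 50 mM Na-HEPES pH 8.0, 25 mM NaCl, stepping by 2.5 °C up to 60 °C, and signals were normalised to pre-quench Cy3 and to control constructs. Results of four replicates were combined by inverse variance, and fitted temperatures were raised by 9.35 °C to match UV melts.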

Series [2] in a line: melting temperature; fluorescence melt of hairpins on a sequencing array, two-state fit, raised by 9.35 °C to match UV melts. To be noted: sodium 0.088 M. In a few lines: as §1

With GAAGCGCGAAAGCGTTTC (((.(((....))).))), the folding enthalpy in series [1] was -23.1 kcal/mol. The Tm in series [2] was found to be 56 °C.

As for GACACAACGAAAGTTGTC (((..(((....)))))), the folding enthalpy in series [1] is -9.73 kcal/mol. In series [2], the Tm worked out at 38.7 °C.

GACCGGCGAAAGCCTGTC (((.(((....))).))): in series [1], the folding enthalpy is -22.3 kcal/mol. Moreover, in series [2], the Tm came to 49.6 °C.

Regarding GTTTTCGCGAAAGCGAAC (((..(((....)))))), in series [1], the folding enthalpy is -8.54 kcal/mol. Also, the Tm in series [2] worked out at 40.1 °C.

As to GATTTCCGAAAGGATATC (((.(((....))).))), the folding enthalpy in series [1] was -24.6 kcal/mol. In addition, in series [2], the Tm amounted to 42 °C.

For the sequence GATCGCCTCCGCGATC ((((((....)))))), in series [1], the folding enthalpy is -44.6 kcal/mol. Moreover, in series [2], the Tm turned out to be 63.9 °C.

Regarding GTCAGAGCGAAAGCTGAC (((..(((....)))))), in series [1], the folding enthalpy was -26.4 kcal/mol. In series [2], the Tm was determined as 49.3 °C.

With GACATGGGAAACTGTGTC ((((..(....)..)))), the folding enthalpy in series [1] was -28.2 kcal/mol. For the same sequence, the Tm in series [2] came out at 37.2 °C.

Take GATTCCGAAAGGAGAATC ((((((....)))..))): in series [1], the folding enthalpy is -17.4 kcal/mol. For the same sequence, the Tm in series [2] came out at 32.7 °C.

Regarding GCACCCCGAAAGGGATGC (((.(((....))).))), the folding enthalpy in series [1] is -40.6 kcal/mol. For the same sequence, the Tm in series [2] is 57.5 °C.

With GCTATCGGAAACGGTAGC ((((.((....)).)))), the folding enthalpy in series [1] is -38 kcal/mol. For the same sequence, in series [2], the Tm is 51.8 °C.

For the sequence GTCAGTGGAAACACTGAC (((((((....))))))), in series [1], the folding enthalpy was -47.6 kcal/mol. The Tm in series [2] turned out to be 64.5 °C.

Consider GTCAGACCGAAAGGTGAC (((..(((....)))))), for which, in series [1], the folding enthalpy was -21.4 kcal/mol. Also, in series [2], the Tm was determined as 44.4 °C.

For the sequence GGTGACGAAAGTCAGACC ((((((....)))..))), the folding enthalpy in series [1] was -14.6 kcal/mol. Besides, the Tm in series [2] came out at 44.6 °C.

For the sequence GATCTTTATAAAGATC ((((((....)))))), the folding enthalpy in series [1] is -38.4 kcal/mol. For the same sequence, the Tm in series [2] stood at 45.5 °C.

For the sequence GGGTTGAAAAACCC (((((....))))), in series [1], the folding enthalpy was -29.5 kcal/mol. In addition, in series [2], the Tm was determined as 55.5 °C.

Take GGAGAGGGAAACTTCTCC (((((.(....).))))): the folding enthalpy in series [1] is -26.8 kcal/mol. Further, the Tm in series [2] amounted to 44.3 °C.

Regarding CGCGGACCTTCCGCG ((((((...)))))), the folding enthalpy in series [1] was -28.5 kcal/mol. In addition, the Tm in series [2] is 69.2 °C.

Consider GCTCCGCGAAAGCTGCGC ((.(.((....)).).)), for which the folding enthalpy in series [1] is -14.5 kcal/mol. The Tm in series [2] is 44.4 °C.

Take GAGGCCGAAAGGCTACTC ((((((....)))..))): the folding enthalpy in series [1] was -11.7 kcal/mol. For the same sequence, the Tm in series [2] turned out to be 42.9 °C.

Consider GACAAGCGAAAGCTAGTC (((.(((....))).))), for which, in series [1], the folding enthalpy was -23 kcal/mol. Further, the Tm in series [2] was found to be 52 °C.

With GCGCTCGGAAACAAGCGC (((((.(....).))))), the folding enthalpy in series [1] was -46.7 kcal/mol. In addition, the Tm in series [2] was 55.9 °C.

On to GATCCCCGAAAGGGTATC (((.(((....))).))), for which the folding enthalpy in series [1] is -21.1 kcal/mol. Besides, in series [2], the Tm stood at 42.2 °C.

As for GACCGCGAAAGCGTAGTC ((((((....)))..))), in series [1], the folding enthalpy is -14.6 kcal/mol. The Tm in series [2] is 46.5 °C.

With GTCTTTGGAAACAAAGGC (.(((((....))))).), the folding enthalpy in series [1] was -29.3 kcal/mol. The Tm in series [2] was found to be 46.6 °C.

For the sequence GGCGACGGAAACACCGCC ((((..(....)..)))), the folding enthalpy in series [1] is -29.3 kcal/mol. The Tm in series [2] was determined as 44.5 °C.

Consider GATCGTCACAACGATC ((((((....)))))), for which the folding enthalpy in series [1] is -39.3 kcal/mol. The Tm in series [2] was determined as 56.9 °C.

As for GGCAAGAAATTGCC (((((....))))), the folding enthalpy in series [1] was -33.2 kcal/mol. The Tm in series [2] was 53 °C.

Take GATCGTTATTACGATC ((((((....)))))): the folding enthalpy in series [1] is -39.8 kcal/mol. In addition, the Tm in series [2] is 56.1 °C.

On to GGGTCACGAAAGTGTCCC (((.(((....))).))), for which the folding enthalpy in series [1] is -39.8 kcal/mol. Besides, the Tm in series [2] stood at 59.6 °C.

Turning to GGTTACGAAAGTAATACC ((((((....)))..))), the folding enthalpy in series [1] is -14.9 kcal/mol. In addition, in series [2], the Tm was 33.5 °C.

Regarding GTCGTGCGAAAGCAGAC (((.(((....)))))), the folding enthalpy in series [1] was -21.2 kcal/mol. Also, the Tm in series [2] stood at 56.5 °C.

For the sequence GCGGGGCCCGC ((((...)))), the folding enthalpy in series [1] was -34.8 kcal/mol. The Tm in series [2] amounted to 63.3 °C.

Take GTTGTAGGAAACTGCAAC ((((.((....)).)))): the folding enthalpy in series [1] is -17.8 kcal/mol. Further, in series [2], the Tm was 46.9 °C.

As for GGGTAGGGAAACCTGCCC (((.(((....))).))), the folding enthalpy in series [1] was -45 kcal/mol. In series [2], the Tm was determined as 55.7 °C.

With GCCAGTTCGAAAGAAGGC (((..(((....)))))), the folding enthalpy in series [1] was -20.2 kcal/mol. For the same sequence, in series [2], the Tm amounted to 37.1 °C.

As for GTACGCGGAAACGTGTAC ((((.((....)).)))), the folding enthalpy in series [1] is -28.1 kcal/mol. In addition, the Tm in series [2] was determined as 54.6 °C.

In the case of GCAGCGCGAAAGCGGCGC ((..(((....)))..)), the folding enthalpy in series [1] was -21.6 kcal/mol. In addition, in series [2], the Tm was 67.5 °C.

Take CGCGGAACGGTCCGCG ((((((....)))))): the folding enthalpy in series [1] was -38.7 kcal/mol. The Tm in series [2] was determined as 61.6 °C.

For GCCCCGCGAAAGCAGAGC ((.(.((....)).).)), the folding enthalpy in series [1] was -11.5 kcal/mol. In series [2], the Tm stood at 32.8 °C.

Turning to GTAAGCGGAAACGCTTAC (((((((....))))))), the folding enthalpy in series [1] is -36.1 kcal/mol. Moreover, the Tm in series [2] came out at 65.2 °C.

On to GCTCTCGGAAACAAGAGC (((((.(....).))))), for which, in series [1], the folding enthalpy was -33.6 kcal/mol. In addition, the Tm in series [2] stood at 40.2 °C.

As for GCGGAAGACCGC ((((....)))), in series [1], the folding enthalpy was -18.5 kcal/mol. Further, the Tm in series [2] was found to be 52.8 °C.

Turning to GCGTCTTCACGC ((((....)))), the folding enthalpy in series [1] was -26.9 kcal/mol. In addition, in series [2], the Tm turned out to be 51.4 °C.

Turning to GTAGGTGGAAACACTTGC (.(.(((....))).).), the folding enthalpy in series [1] was -14.3 kcal/mol. Moreover, in series [2], the Tm is 31.7 °C.

As for GTCGCTACGAAAGTAGAC (((..(((....)))))), the folding enthalpy in series [1] is -14.6 kcal/mol. Moreover, the Tm in series [2] stood at 33.3 °C.

Take GTTACGGGAAACTGTGAC ((.((.(....).)).)): the folding enthalpy in series [1] is -24.5 kcal/mol. In addition, the Tm in series [2] worked out at 32.5 °C.

Consider GTGTCCGAAAGGACCCAC ((((((....)))..))), for which the folding enthalpy in series [1] was -8.57 kcal/mol. The Tm in series [2] came out at 38.5 °C.

In the case of GCAGCGCGAAAGCGCCGC ((.((((....)))).)), the folding enthalpy in series [1] is -15.5 kcal/mol. Moreover, in series [2], the Tm is 67.4 °C.

As to GTTGCAGGAAACTGCAAC (((((((....))))))), the folding enthalpy in series [1] is -39.6 kcal/mol. In series [2], the Tm came out at 68 °C.

On to GGCACAGGAAACCGTGCC (((((.(....).))))), for which the folding enthalpy in series [1] was -43.9 kcal/mol. Also, the Tm in series [2] turned out to be 56.8 °C.

As to GATCTCTGTGGAGATC ((((((....)))))), the folding enthalpy in series [1] is -37.1 kcal/mol. Further, the Tm in series [2] came out at 57.2 °C.

With GGAGCGTCGAAAGACTCC (((..(((....)))))), the folding enthalpy in series [1] is -13.7 kcal/mol. Moreover, in series [2], the Tm amounted to 31.4 °C.

With GATTTCCGAAAGGAATC (((.(((....)))))), the folding enthalpy in series [1] was -16.4 kcal/mol. Moreover, the Tm in series [2] was 42.9 °C.

Take GGAAGAGAAATCTTCC ((((((....)))))): the folding enthalpy in series [1] was -24.1 kcal/mol. In addition, the Tm in series [2] is 47.7 °C.
